Assay results as given in ChEMBL document CHEMBL1154491, “Synthesis, structure, antimicrobial and antioxidant investigations of dicoumarol and related compounds” (Eur J Med Chem, 2008).
Values after ≈ are worked out from the molar mass of the structure shown. Active and inactive are the calls of the source. The rule behind the calls is not given here.

Tests used:
[1] = Antioxidant activity assessed as ABTS radical scavenging activity by TEAC method; type: functional
Method in brief: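 The ABTS radical cation was diluted in PBS, pH 7.4, to an absorbance of 0.70 ± 0.02 at 734 nm at 37 °C. Graded dilutions of compound were added, and absorbance was read at 5, 10, 15 and 20 min after addition.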

[2] = system: Mus musculus; test: Acute toxicity in mouse at 2 g/kg; conditions: in vivo
[3] = system: Cutibacterium acnes; test: Antimicrobial activity against 1X10'-3 cfu/ml Propionibacterium acnes ATCC 11827 after 1 to 4 days; type: functional
Method in brief: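 Compounds were taken from an acetone stock (10 mg/mL), diluted in culture medium and set up as serial dilutions with duplicate blanks. After 1–4 days of incubation, bacterial growth was estimated by turbidimetry or agar plating to give the MIC.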

[4] = system: Staphylococcus aureus; test: Antimicrobial activity against 1.5X10'-3 cfu/ml Staphylococcus aureus ATCC 6538 after 1 to 4 days; type: functional
Method in brief: (§1)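 Compounds were dissolved in acetone (10 mg/mL stock) and diluted with culture medium into serial dilutions. Tests used Mueller-Hinton broth with 1% Tween 20, incubated aerobically at 36 ± 1 °C for 1–4 days alongside duplicate blanks. Growth was scored by turbidimetry or by plating on agar, and MIC was recorded.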

[5] = system: Staphylococcus epidermidis; test: Antimicrobial activity against 1.6X10'-3 cfu/ml Staphylococcus epidermidis ATCC 12228 after 1 to 4 days; type: functional; method in brief: as §1

Row | Structure (SMILES) | Activity [1] | Activity [2] | MIC [3] [µg/mL] | MIC [4] [µg/mL] | MIC [5] [µg/mL]
1 | COc1cc(C(c2c(O)oc3ccccc3c2=O)c2c(O)oc3ccccc3c2=O)cc(OC)c1OC | Active | – | – | – | –
2 | O=c1c(C(c2ccc([N+](=O)[O-])cc2)c2c(O)oc3ccccc3c2=O)c(O)oc2ccccc12 | Active | Non-toxic | 0.5 (≈ 1.09 µM) | 3.7 (≈ 8.09 µM) | 1.3 (≈ 2.84 µM)
3 | Cc1ccc(C(c2c(O)c3ccccc3oc2=O)c2c(O)c3ccccc3oc2=O)cc1 | Active | Non-toxic | – | – | –
4 | COc1ccc(C(c2c(O)c3ccccc3oc2=O)c2c(O)c3ccccc3oc2=O)cc1 | Active | Non-toxic | – | – | –
5 | O=c1c(C(c2ccccc2)c2c(O)oc3ccccc3c2=O)c(O)oc2ccccc12 | Active | – | – | – | –
6 | O=c1oc2ccccc2c(O)c1C(c1cccc(O)c1O)c1c(O)c2ccccc2oc1=O | Active | Non-toxic | 0.5 (≈ 1.13 µM) | 6.5 (≈ 14.6 µM) | 1.9 (≈ 4.28 µM)
7 | O=c1c(C(c2ccc(C(c3c(O)oc4ccccc4c3=O)c3c(O)oc4ccccc4c3=O)cc2)c2c(O)oc3ccccc3c2=O)c(O)oc2ccccc12 | Active | Non-toxic | – | – | –
8 | O=c1oc2ccccc2c(O)c1C(c1cc([N+](=O)[O-])ccc1O)c1c(O)c2ccccc2oc1=O | Active | – | – | – | –
